Assay results pooled from the literature.
Compare with care: the assays were run in different laboratories.
Target: Receptor tyrosine-protein kinase erbB-3 (ERBB3, Homo sapiens, UniProt P21860)

Structure (SMILES) | assay | setting | remaining binding
Cc1c(C(=O)O)cc(-c2ccc(C3CCNCC3)cc2)c2ccc(-c3ccc(C(F)(F)F)cc3)cc12 | binding, competition with immobilised ligand | 1 µM | 86%
COc1ccnn2ncc(-c3ccnc(N(C)C)n3)c12 | binding | 1 µM | 100%
COc1ncc2cc3ccccc3nc2c1C#N | cell-free assay, competition with immobilised ligand | 5 µM | 76%
Cc1noc([C@H]2C[C@@H](c3ccc(C(F)(F)F)cc3)CN(C(=O)N3CCS(=O)(=O)C3)C2)n1 | cell-free assay, competition with immobilised ligand | 1 µM | 100%
CN(c1nccc(-c2cnn3ncccc23)n1)C1CC1 | binding | 1 µM | 100%
O=C(Nc1ccc(Oc2ccc(F)cc2)cc1)N1CCc2ncccc2[C@H]1c1ccc(F)cc1 | cell-free assay, competition with immobilised ligand | 1 µM | 100%
N[C@@H]1CCN(c2nccc(-c3cnn4ncccc34)n2)C1 | binding | 1 µM | 100%
O=C1CCc2cc(Nc3cc(OC4CCOCC4)c([N+](=O)[O-])cc3Cl)ccc2N1 | cell-free assay, competition with immobilised ligand | 1 µM | 98%
Cc1cnn2ncc(-c3ccnc(N(C)C)n3)c2c1 | binding | 1 µM | 100%
O=C(c1ccc(Nc2ncc(Cl)c(-c3ccc(Cl)s3)n2)cc1)N1CCC(N2CCCC2)CC1 | binding, competition with immobilised ligand | 1 µM | 100%
CNC(=O)[C@@H]1CC[C@@H](n2c(-c3ccc4cnccc4c3)nc3ccc(C(=O)NCc4cccc(C(N)=O)c4)cc32)C1 | binding, competition with immobilised ligand | 1 µM | 100%
O=C(c1ccc(Nc2nccc(-c3cc4ccccc4s3)n2)cc1)N1CCC(N2CCCC2)CC1 | binding, competition with immobilised ligand | 1 µM | 100%
C[C@H]1CCN(c2nccc(-c3cnn4ncccc34)n2)C1 | binding | 1 µM | 100%
O=C(Nc1c[nH]nc1C(=O)NC1CCNCC1)c1cc(F)cc(F)c1 | binding, competition with immobilised ligand | 1 µM | 86%
C[C@H](NC(=O)c1cnc2n1[C@](C)(Cc1ccc(C#N)cc1)C(=O)N2c1cc(Cl)c(F)c(Cl)c1)C(=O)NC1(c2ccccn2)CC1 | cell-free assay, competition with immobilised ligand | 1 µM | 100%
CN(C)c1nccc(-c2cnn3ncccc23)n1 | binding | 1 µM | 87%
c1cncc(-c2cccc(Nc3nccc(NC4CCCCC4)n3)c2)c1 | binding, competition with immobilised ligand | 10 µM | 84%
COc1ccc2c(O[C@@H]3C[C@H]4C(=O)N[C@]5(C(=O)O)CC5/C=C\CCCCC[C@H](NC(=O)OC5CCCC5)C(=O)N4C3)cc(-c3csc(NC(=O)C(C)C)n3)nc2c1C (stereo partly shown) | cell-free assay, competition with immobilised ligand | 1 µM | 88%
CCN1CCN(Cc2ccc(C(=O)Nc3ccc(C)c(Oc4ccc5c(c4)CC(=O)N5)c3)cc2C(F)(F)F)CC1 | binding, competition with immobilised ligand | 1 µM | 100%
CC1CCCN1c1nccc(-c2cnn3ncccc23)n1 (stereo not shown) | binding | 1 µM | 100%
O=C(NCCCN1CCOCC1)c1ccc(Nc2ncc(Cl)c(-c3ccc(Cl)s3)n2)cc1 | binding, competition with immobilised ligand | 1 µM | 91%
O=C(NCc1ncc(C(F)(F)F)cc1Cl)c1ccc2c(c1)C1(CCS(=O)(=O)CC1)[C@H](C1CC1)N2S(=O)(=O)c1ccc(F)cc1 | cell-free assay, competition with immobilised ligand | 1 µM | 100%
